Assay outcomes: PubChem, several laboratories
ROMK mod: modulators of human ROMK potassium channel. Tet-inducible ROMK, thallium flux fluorescence; actives lie on both sides. B-score at 10 µM. actives 2% (n = 130,000);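 active = signal ratio slope over the read window, or its plate-corrected B-score, at least 3 SD from the plate mean, either direction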;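 note: B-score of the F/F0 ratio slope over 7 to 12 s after thallium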
Target sequence (P48048 whole entry, looked up): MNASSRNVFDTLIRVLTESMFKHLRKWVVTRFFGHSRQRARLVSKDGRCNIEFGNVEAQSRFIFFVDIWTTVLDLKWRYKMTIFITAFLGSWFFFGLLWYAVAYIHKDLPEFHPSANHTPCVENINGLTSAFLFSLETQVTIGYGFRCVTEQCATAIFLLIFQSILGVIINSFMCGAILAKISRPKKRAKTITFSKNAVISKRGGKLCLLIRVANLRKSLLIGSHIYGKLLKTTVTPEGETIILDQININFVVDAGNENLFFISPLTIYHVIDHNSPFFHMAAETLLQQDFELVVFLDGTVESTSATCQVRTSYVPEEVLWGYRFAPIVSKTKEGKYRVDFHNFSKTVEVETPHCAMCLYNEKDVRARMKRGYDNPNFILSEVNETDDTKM
Biofilm kill mix: mixtures killing C. albicans biofilm; AID 1242; actives 0.02% (n = 120,000); C. albicans biofilm persisters + clotrimazole, fluorescence viability; primary screen in compound mixtures of four per well; inhibition, % at 7.6 µM;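 active = inhibition above 30.3% in the primary screen of four-compound pools, then above 30% when the compound was retested; inconclusive = passed the primary limit but could not be retested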;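 note: compounds exposed to preformed 24 h biofilms for 48 h; 0% = untreated biofilm control and 100% = clotrimazole plus chlorhexidine kill blank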
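Incubation: 24 h biofilm formation, then 48 h compound exposure, 37 °C | Material: C. albicans biofilms | Buffer or medium: RPMI/MOPS medium, pH 7.0 | Measured by: 2-h Alamar Blue fluorescence, 535/590 nm excitation/emission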
ROMK hit retest: retested hit modulating human ROMK potassium channel. shares compounds with ROMK mod. ROMK thallium flux, fluorescence ratio; active compounds read low. normalized thallium flux (F/F0 slope) at 10 µM. actives 54% (n = 3,000);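 active = Flux at 10 µM at least 3 SD below or above vehicle control mean in one or both replicates; inconclusive = no clear call, values can overlap the other calls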
* = called active by the depositor; ? = inconclusive; . = not tested or not shown. The full list was thinned out, with hits kept by preference.

SMILES	ROMK mod	Biofilm kill mix	ROMK hit retest
N#CC1CCCc2c1[nH]c1ccc([N+](=O)[O-])cc21 (configuration not stated)	.	20.8	.
CCOc1cc(/C=N/NC(=O)c2ccc(-c3csc(Nc4ccc(C)cc4)n3)cc2)ccc1OCC(=O)O	3.28*	18.6	?
CC1CC(C)(C)NC(=S)N1CCCC(=O)NCCc1ccc(Cl)cc1 (configuration not stated)	-2.46	18.6	.
O=C(CCl)N(c1ccc(Cl)cc1)c1c[nH]c2ccccc12	-2.22	.	0.0557*
COC(=O)[C@@]1(Cc2ccc(F)cc2)[C@H]2c3cc(C(=O)N4CCCC4)n(CCO)c3C[C@H]2CN1C(=O)c1ccccc1	-0.611	5.2	.
COC(=O)[C@@]1(Cc2ccc(F)cc2)[C@H]2c3cc(C(=O)N(C)C)n(C[C@H](O)CO)c3C[C@H]2CN1C(=O)c1ccccc1	1.01	1.9	.
CCC1CCC(NC(=O)Nc2cccc(OC)c2)CC1 (configuration not stated)	-0.669	29.3	.
CCOc1ccc(CC(=O)NCC2(N3CCCCC3)CCCCC2)cc1	-0.224	5.6	.
COc1ccc(C(=O)CN2Cc3ccccc3C2=N)cc1	.	21.1	.
COc1cc2[nH]c3c(N4CCN(c5ccc(Cl)cc5)CC4)ncnc3c2cc1OC	0.93	.	.
OCC1CCCCN1CCNCc1cn[nH]c1-c1cccc2ccccc12 (configuration not stated)	.	22.2	.
COc1ccc(Oc2ccc(S(=O)(=O)N3CCCCC3)cc2S(=O)(=O)N2CCCCC2)cc1	-5.71*	14.2	0.0466*
O=S(=O)(Nc1ccccc1O)c1ccc(Cl)nc1	.	23.3	.
CCn1c(O)c(N=NC(=O)Cn2ccc(C(F)(F)F)n2)c2ccccc21	.	5.6	.
CCCCNC(=O)C1CCN(S(=O)(=O)c2c(C)noc2/C=C\c2ccc(OC)cc2)CC1	.	.	0.0809
COc1ccccc1NC(=S)NCc1ccc2c(c1)OCO2	0.306	21.9	.
CC1(C)CC(=O)C2=C(C1)N(CCN1CCOCC1)C1=C(C(=O)CC(C)(C)C1)C2c1cccc(Cl)c1	-2.96*	.	0.0524*
CC1CN(C2=Nc3cccc4cccc2c34)CC(C)O1 (configuration not stated)	-1.85*	4.6	0.0628*
NS(=O)(=O)c1ccc(CCNS(=O)(=O)c2cccc(C(=O)O)c2)cc1	.	12.3	.
Cc1cc(/C=C2\SC(=S)NC2=O)c(C)n1-c1cccc(O)c1	.	21.8	0.0535*
CCCN(CCC)C(=O)CC(c1ccc(F)cc1)c1ccco1 (configuration not stated)	-1.33	.	.
c1ccc(-c2nc3nonc3nc2-c2ccccc2)cc1	-4.18*	.	0.0626*
Clc1ccc(CN2C3=NCCN3c3ccccc32)cc1Cl	-2.81*	.	0.0604*
CCn1c(=O)[nH]c2cc(C(=O)Nc3cc(C)cc(C)c3)ccc2c1=O	0.0117	11.2	.
O=C(Nc1c(C(=O)O)[nH]c2ccc(F)cc12)c1cccc(C(F)(F)F)c1	.	26.3	.
SMILES	ROMK mod	Biofilm kill mix	ROMK hit retest
O=C(NCc1ccc(Cl)cc1)C(=O)c1c[nH]c2ccccc12	0.767	12.2	.
Cc1cc(-c2csc(NC(=O)c3cc4ccccc4o3)n2)c(C)n1C	.	.	?
N#C/C(=C\c1ccc(O)c(Br)c1)C(=O)NCc1ccccc1	3.62*	7.0	0.0661*
Cc1ccc(-c2ccc(/C=N/c3ncn[nH]3)o2)cc1Cl	3.39*	.	0.0871
CCN1C(=O)/C(=C/C=C2/CCCN2C)OC1=S	-4.89*	17.8	0.0639*
CCN1CCN(Cc2c(O)ccc3c2O/C(=C\c2ccccc2)C3=O)CC1	.	17.5	.
CCOc1ccc(N2C(=O)C3C(c4ccc(O)cc4)NC(CCSC)(C(=O)OC)C3C2=O)cc1 (configuration not stated)	0	-0.4	.
COc1cc(CN2CCCC(C(=O)c3ccc4c5c(cccc35)CC4)C2)cc(OC)c1O (configuration not stated)	-0.602	8.0	.
Cc1cc(-c2ccccc2)nc(Cl)c1C#N	-1.11	22.7	.
O=C(COC(=O)CCOc1ccccc1)Nc1ncc(Cl)cc1Cl	-1.12	14.2	.
Cc1c(-c2ccn[nH]2)cc(NC(=O)c2ccc(Cl)cc2)c(=O)n1N	0.131	6.1	.
CC(C)(C)c1oc(C(=O)O)cc1CN1CCOCC1	.	10.3	.
Cc1ccc(C(=O)/C=C/c2ccccc2[N+](=O)[O-])cc1	1.34	6.4	.
O=C(/C=C/c1cccc(F)c1)N1CCc2ccccc21	0.428	-0.6	.
CCCCCc1ccc(OCCCC[n+]2ccccc2)c(CCCCC)c1	-4.92*	9.0	0.0552*
Cc1cnc(NC(=O)c2sc(Nc3ccccc3)nc2N)o1	0.282	7.6	.
OC(CNC1Cc2ccccc2C1)COc1ccc(Cl)cc1 (configuration not stated)	-5.33*	21.2	0.0488*
COc1ccc(CCN(C)C(=O)CSc2nc3ncc(Cl)cc3[nH]2)cc1OC	-1.19	16.6	.
CN1CCN(NC(=O)c2ccc(Cl)c(S(=O)(=O)Nc3ccc(Cl)cc3)c2)CC1	.	-2.7	.
